Source: publication PMC7115506 (European Journal of Medicinal Chemistry, 2018)

What was measured:
[1] = tested on: human leukemia K562 cells; assay: MTT cytotoxic activity assay, K562; format: cell-based; conditions: for enhancement of potency compared to that of 2d: ratio to 2d, K562; for IC50: read-out: IC50 K562, MTT, 48 h
Summary of the method: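 K562 cells at 5 × 10^4 cells/ml were plated for 2 h, then exposed to test compound at 10–100,000 nM for 48 h. MTT (5 mg/mL stock) was added for a further 4 h and read on a plate reader. DMSO-treated controls were set as 100% viability. IC50 came from nonlinear regression over three independent assays.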

[2] = tested on: liver cancer HepG2 cells; assay: MTT cytotoxic activity assay, HepG2; format: cell-based, human; conditions: read-out: IC50 HepG2
[3] = tested on: K562 cells; assay: Flow cytometric analysis of apoptosis; format: cell-based, human; conditions: 30 nM; 48 h
Summary of the method: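 K562 cells (RPMI-1640, 10% FBS) were seeded in six-well plates and given DMSO or test compound at 30 or 300 nM for 0, 6, 12, 24 and 48 h. Cells were washed twice in ice-cold PBS, resuspended in binding buffer, then stained with Annexin V-FITC (10 min) and PI at 50 μg/mL (10 min) at room temperature in the dark. Flow cytometry with quadrant statistics.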

[4] = tested on: HepG2 cells; assay: Wound healing assay; format: cell-based, human; conditions: 48 h, DMSO 184.89 μm
[5] = tested on: HepG2 cells; assay: Transwell assay; format: cell-based, human; conditions: 10 nM, 30 nM, 100 nM; 24 h
[6] = tested on: HUVEC cells; assay: Tube forming assay on Matrigel; format: cell-based, human; conditions: 10 nM, 30 nM, 100 nM; 12 h
[7] = tested on: K562 cells; assay: Morphological changes by microscopy; format: cell-based, human; conditions: 30 nM
Summary of the method: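 K562 cells were kept in RPMI-1640 with 10% FBS, 2.05 mM glutamine and 1% penicillin/streptomycin at 37 °C and 5% CO2. They were exposed to test compound at 30 nM, and morphology was compared with DMSO-treated cells.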

| Compound | enhancement of potency compared to that of 2d [1] | IC50 [1] [nM] | IC50 [2] [nM] | also measured |
| --- | --- | --- | --- | --- |
| COc1ccc(-c2ccc3c(c2)C(=O)C(=O)N3Cc2ccc(OC)c(OC)c2)cc1 [2q, 1-(3,4-dimethoxybenzyl)-5-(4-methoxyphenyl)indoline-2,3-dione] | 8–25 folds |  |  |  |
| (Z)-ethyl 2-(1-(4-methoxybenzyl)-5-(4-methoxyphenyl)-2-oxoindolin-3-ylidene)acetate [5d] |  | 1240 ± 540 | 3390 ± 270 |  |
| COc1ccc(CN2C(=O)C(=O)c3cc(-c4ccc(C(C)(C)C)cc4)ccc32)cc1 [compound 4e, 5-(4-(tert-butyl)phenyl)-1-(4-methoxybenzyl)indoline-2,3-dione] |  |  |  | drop of cytotoxic activity from that of 4k ([1]; ratio to 4k): 15 folds |
| COc1ccc(-c2ccc3c(c2)C(=O)C(=O)N3Cc2ccccc2OC)cc1 [2o, 1-(2-methoxybenzyl)-5-(4-methoxyphenyl)indoline-2,3-dione] | 8–25 folds |  |  |  |
| (Z)-methyl 2-(1-(4-methoxybenzyl)-5-(4-methoxyphenyl)-2-oxoindolin-3-ylidene)acetate [5e] |  | 1900 ± 140 | 4730 ± 1240 |  |
| COc1ccc(-c2ccc3c(c2)C(=O)C(=O)N3Cc2ccc3c(c2)OCO3)cc1 [2v, 1-(benzo[d] [1, 3]dioxol-5-ylmethyl)-5-(4-methoxyphenyl)indoline-2,3-dione] | 8–25 folds |  |  |  |
| COc1ccc(CN2C(=O)C(=O)c3cc(-c4ccc(OC)cc4)ccc32)cc1 [compound 2m, 1-(4-methoxybenzyl)-5-(4-methoxyphenyl)indoline-2,3-dione] | 8–25 folds |  |  | apoptotic rate of K562 cells [3]: 43.4%; The distance of migration ([4]; 10 nM): 162.89 μm; The distance of migration ([4]; 30 nM): 135.22 μm; The distance of migration ([4]; 100 nM): 96.24 μm; effect on HepG2 cells migration (transwell) [5]: could inhibit the HepG2 cells migration and have a dose-dependent inhibitory effect; effect on tube formation of HUVEC cells [6]: could inhibit the angiogenesis of HUVEC cells and have a dose-dependent inhibitory effect; morphological change: elongated cells (G2/M arrest morphology) ([7]; 6 h, vs DMSO-treated cells): elongated cells increased significantly; morphological change: apoptotic cells ([7]; 24 h): apoptotic cells were clearly observed |
| 1-(3,5-dimethylbenzyl)-5-(4-methoxyphenyl)indoline-2,3-dione [2p] |  | 140 ± 30 | 410 ± 30 |  |
| 1-(4-methoxybenzyl)-5-(thiophen-3-yl)indoline-2,3-dione [compound 4r] |  | 80 ± 40 | 3670 ± 1400 |  |
